The structures appear in SMILES notation. In brackets after ≈: the same amount, converted by molar mass.

Series [1] concerns the target Diacylglycerol O-acyltransferase 1 (Homo sapiens) (UniProt O75907). Nature of the series: Inhibition of human DGAT1 assessed as conversion of [14C]-oleoyl-CoA to [14C]-triglyceride at 1 uM after 10 mins by scintillation counting.
The test system of series [2] is Mus musculus. The series can be described thus: Antiobesity activity in Swiss mouse assessed as reduction in plasma triglyceride level at 3 mg/kg, po measured after 4 hrs by fat tolerance test. It counts as functional. Details: scale not given: the % may be the effect or the level left. The essentials: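 Fasted Swiss mice (4-5 weeks, 25-30 g) gavaged with test compound at 3 mg/kg as a suspension in 0.5% CMC with Tween 80, or with vehicle. Olive oil bolus (10 ml/kg) given 1 h later. Plasma TG measured by kit at 1, 2, 3 and 4 h. AUC0-4h expressed relative to vehicle (100%). Mean ± SEM, n = 8.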

A short description of series [3]: Aqueous solubility of the compound at pH 7.4 after 24 hrs. It counts as physicochemical. Conditions: aqueous medium.

Diacylglycerol O-acyltransferase 1 (Homo sapiens), sequence (O75907 whole entry, looked up): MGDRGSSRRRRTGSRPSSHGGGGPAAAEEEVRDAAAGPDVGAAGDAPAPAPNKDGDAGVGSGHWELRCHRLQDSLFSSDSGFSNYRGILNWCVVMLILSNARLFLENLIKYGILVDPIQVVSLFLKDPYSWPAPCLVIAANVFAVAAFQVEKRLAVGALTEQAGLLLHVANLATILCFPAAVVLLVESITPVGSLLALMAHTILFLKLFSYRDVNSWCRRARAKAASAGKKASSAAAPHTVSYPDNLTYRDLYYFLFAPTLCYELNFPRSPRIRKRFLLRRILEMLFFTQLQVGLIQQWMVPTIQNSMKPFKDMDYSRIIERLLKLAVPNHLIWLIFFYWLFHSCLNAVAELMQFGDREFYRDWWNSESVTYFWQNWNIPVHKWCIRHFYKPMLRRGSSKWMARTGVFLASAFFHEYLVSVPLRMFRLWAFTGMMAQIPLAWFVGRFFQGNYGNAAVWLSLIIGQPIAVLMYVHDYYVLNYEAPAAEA

Take `Cc1ccc(NC(=O)Nc2ccc(-c3cnc(C(=O)N[C@H](C(=O)O)C(C)C)o3)cc2)cc1C`: in series [1], the inhibition was determined as 69%. The same measure, in the same setting: under `CC(C)[C@H](NC(=O)c1cc(-c2ccc(NC(=O)Nc3ccc(Cl)cc3)cc2)no1)C(=O)O` stands 84%. In the case of `CC(C)[C@H](NC(=O)c1cc(-c2ccc(NC(=O)Nc3ccc(Cl)cc3Oc3ccccc3)cc2)no1)C(=O)O`, the Activity in series [2] was 35%. Moreover, the solubility at 24 h in series [3] came out at 140 µg/mL (≈ 255 µM). Moreover, the inhibition in series [1] was determined as 91%. On to `CC(C)[C@H](NC(=O)c1ccc(-c2ccc(Nc3nc4ccc(F)cc4s3)cc2)cc1)C(=O)O`, for which, in series [2], the Activity was 84%. The solubility at 24 h in series [3] turned out to be 10 µg/mL (≈ 21.6 µM).

Consider `CC(C)[C@H](NC(=O)c1cc(-c2ccc(NC(=O)C(=O)Nc3cccc(C(F)(F)F)c3)cc2)no1)C(=O)O`, for which, in series [1], the inhibition amounted to 16%.

For `Cc1ccccc1S(=O)(=O)NC(=O)Nc1ccc(-c2cc(C(=O)N[C@H](C(=O)O)C(C)C)on2)cc1`, the inhibition in series [1] was determined as 26%. The same measure, in the same setting: then `CC(C)[C@H](NC(=O)c1ncc(-c2ccc(NC(=O)Nc3ccc(Cl)cc3F)cc2)o1)C(=O)O`, with 70%; and `CC(C)[C@H](NC(=O)c1nc(-c2ccc(NC(=O)Nc3ccc(F)cc3)cc2)no1)C(=O)O`, with 61%; and `Cc1ccc(NC(=O)Nc2ccc(-c3noc(C(=O)N[C@H](C(=O)O)C(C)C)n3)cc2)cc1`, with 61%.

On to `CC(C)[C@H](NC(=O)c1cc(-c2ccc(NC(=O)Nc3ccc(F)cc3)cc2)no1)C(=O)O`, for which the inhibition in series [1] came out at 78%.

With `CC(C)[C@H](NC(=O)c1nc(-c2ccc(NC(=O)Nc3ccccc3Cl)cc2)no1)C(=O)O`, the inhibition in series [1] was 62%. In the case of `CC(C)[C@H](NC(=O)c1ncc(-c2ccc(NC(=O)Nc3ccc(Cl)cc3)cc2)o1)C(=O)O`, in series [1], the inhibition was 59%.

With `CC(C)[C@H](NC(=O)c1nc(-c2ccc(NC(=O)Nc3ccc(Cl)cc3)cc2)no1)C(=O)O`, in series [1], the inhibition came to 40%. Regarding `CC(C)[C@H](NC(=O)c1nc(-c2ccc(NC(=O)Nc3ccc(F)cc3F)cc2)no1)C(=O)O`, the inhibition in series [1] was determined as 75%.

For `CC(C)[C@H](NC(=O)c1nc(-c2ccc(NC(=O)Nc3cccc(Cl)c3)cc2)no1)C(=O)O`, the inhibition in series [1] was found to be 71%.

Turning to `Cc1ccc(NC(=O)Nc2ccc(-c3cc(C(=O)N[C@H](C(=O)O)C(C)C)on3)cc2)cc1`, the Activity in series [2] was 79%. The same molecule registered a solubility at 24 h in series [3] of 380 µg/mL (≈ 871 µM). Also, the inhibition in series [1] was 80%. With `Cc1ccc(NC(=O)Nc2ccc(-c3cc(C(=O)N[C@H](C(=O)O)C(C)C)on3)cc2)cc1C`, the inhibition in series [1] was found to be 83%. As for `CC(C)[C@H](NC(=O)c1cc(-c2ccc(OCc3ccc(F)cc3)cc2)no1)C(=O)O`, the inhibition in series [1] was found to be 18%. With `CC(C)[C@H](NC(=O)c1ncc(-c2ccc(NC(=O)Nc3ccccc3Cl)cc2)o1)C(=O)O`, the inhibition in series [1] was found to be 80%. With `CC(C)[C@H](NC(=O)c1nc(-c2ccc(NC(=O)Nc3cccc(C(F)(F)F)c3)cc2)no1)C(=O)O`, the inhibition in series [1] turned out to be 48%. As for `COc1ccc(NC(=O)Nc2ccc(-c3cc(C(=O)N[C@H](C(=O)O)C(C)C)on3)cc2)cc1`, the Activity in series [2] is 90%. The same molecule returned a solubility at 24 h in series [3] of 430 µg/mL (≈ 950 µM).

For `CC(C)[C@H](NC(=O)c1ncc(-c2ccc(NC(=O)Nc3cccc(C(F)(F)F)c3)cc2)o1)C(=O)O`, in series [1], the inhibition turned out to be 75%. Same read-out and setting: then `CC(C)[C@H](NC(=O)c1cc(-c2ccc(NC(=O)Nc3ccc(F)cc3F)cc2)no1)C(=O)O`, with 85%; and `CC(C)[C@H](NC(=O)c1cc(-c2ccc(NC(=O)Nc3ccc(Cl)cc3F)cc2)no1)C(=O)O`, with 90%. On the same count and under the same terms, then `CC(C)[C@H](NC(=O)c1cc(-c2ccc(NC(=O)Nc3cccc(Cl)c3)cc2)no1)C(=O)O`, with 84%; and `CC(C)[C@H](NC(=O)c1cc(-c2ccc(NC(=O)Nc3ccccc3Cl)cc2)no1)C(=O)O`, with 90%. On the same count and under the same terms, under `CC(C)[C@H](NC(=O)c1cc(-c2ccc(NS(=O)(=O)c3c(F)cccc3F)cc2)no1)C(=O)O` stands 23%; under `CC(C)[C@H](NC(=O)c1cc(-c2ccc(NC(=O)c3ccc(F)cc3)cc2)no1)C(=O)O`, 44%; under `CC(C)[C@H](NC(=O)c1ncc(-c2ccc(NC(=O)Nc3ccc(Cl)cc3Oc3ccccc3)cc2)o1)C(=O)O`, 91%. For `CC(C)[C@H](NC(=O)c1ncc(-c2ccc(NC(=O)Nc3cccc(Cl)c3)cc2)o1)C(=O)O`, the inhibition in series [1] amounted to 72%. The same measure, in the same setting: under `CC(C)[C@H](NC(=O)c1cc(-c2ccc(NC(=O)Nc3cccc(C(F)(F)F)c3)cc2)no1)C(=O)O` stands 85%. As to `CC(C)[C@H](NC(=O)c1cc(-c2ccc(Nc3nc4ccc(F)cc4s3)cc2)no1)C(=O)O`, the Activity in series [2] was 29%. Besides, the solubility at 24 h in series [3] is 60 µg/mL (≈ 132 µM).

For the molecule `CC(C)[C@H](NC(=O)c1cc(-c2ccc(NC(=S)Nc3ccccc3F)cc2)no1)C(=O)O`, the inhibition in series [1] is 72%. Still for that read-out and setting: then `CC(C)[C@H](NC(=O)c1cc(-c2ccc(NC(=O)[C@H](O)c3ccccc3)cc2)no1)C(=O)O`, with 59%.

The values above are taken from ChEMBL document CHEMBL2040747, “Synthesis and biological evaluation of isoxazole, oxazole, and oxadiazole containing heteroaryl analogs of biaryl ureas as DGAT1 inhibitors” (Eur J Med Chem, 2012).
